Measured values: ChEMBL document CHEMBL1124055, “Analogues of [(triethylsilyl)ethynyl]estradiol as potential antifertility agents” (1988)

Assays:
Format in all cases: functional
Rattus norvegicus [1] = species on record: Rattus norvegicus; assay: Oral estrogenic potency (E) relative to ethynylestradiol (EE) in rats
Outline: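 Rats given compound orally by gavage once daily for 3 consecutive days; vehicle-only control; 10 animals/group. Autopsy 24 h after last dose; uteri excised, cleaned, blotted and weighed to nearest 0.2 mg. Regression lines for standard (ethynylestradiol) and test compound constructed and compared to derive relative potency.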

Rattus norvegicus [2] = species on record: Rattus norvegicus; assay: Oral antifertility potency (A) relative to ethynylestradiol (EE) in rats.
Outline: (§1)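 Mated cycling adult female rats (cohabited with males on proestrus night; sperm in vaginal washings) dosed orally by gavage in sesame oil once daily for 7 consecutive days; vehicle control; 10 rats/group. Killed about day 8; uteri examined for presence and condition of conceptuses. Potency from comparison with regression line of standard ethynylestradiol.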

Rattus norvegicus [3] = species on record: Rattus norvegicus; assay: Oral antifertility potency (A) relative to ethynylestradiol (EE) in rats; outline: as §1

Row | SMILES | Potency (Rattus norvegicus [1]) | Potency (Rattus norvegicus [2]) | Potency (Rattus norvegicus [3])
1 | C#C[C@]1(O)CC[C@H]2[C@@H]3C[C@@H](C)c4cc(O)ccc4[C@H]3CC[C@@]21C | 1.8% | >0.5 mg/kg/day | –
2 | C#C[C@]1(O)CC[C@H]2[C@@H]3CCc4cc(O)ccc4[C@H]3CC[C@@]21C [ETHINYL ESTRADIOL] | 100% | – | 100%
3 | CC[Si](C#C[C@]1(O)CC[C@H]2[C@@H]3C[C@@H](C)c4cc(O)ccc4[C@H]3CC[C@@]21C)(CC)CC | 0.2% | – | 7.5%
4 | C#C[C@]1(O)CC[C@H]2[C@@H]3CCc4cc(O)ccc4[C@H]3[C@@H](O)C[C@@]21C | 0.8% | – | 200%
5 | CCCN(CCC)Cc1cc2c(cc1O)CC[C@@H]1[C@@H]2CC[C@@]2(C)[C@H]1CC[C@@]2(O)C#C[Si](CC)(CC)CC | 0.3% | >1 mg/kg/day | –
6 | C#C[C@]1(O)CC[C@H]2[C@@H]3CCc4cc(OC)ccc4[C@H]3CC[C@@]21C [MESTRANOL] | 0.3% | >2 mg/kg/day | –
7 | CC[Si](C#C[C@]1(O)CC[C@H]2[C@@H]3CCc4cc(OC)ccc4[C@H]3CC[C@@]21C)(CC)CC | 1.8% | >2 mg/kg/day | –
8 | C#C[C@]1(O)CC[C@H]2[C@@H]3C[C@H](O)c4cc(O)ccc4[C@H]3CC[C@@]21C | 16% | >0.2 mg/kg/day | –
9 | C#C[C@]1(O)CC(OC)[C@H]2[C@@H]3CCc4cc(OC)ccc4[C@H]3CC[C@@]21C (stereo partly drawn) | 0.8% | – | 10%
10 | CC[Si](C#C[C@]1(O)CCC2C3C=Cc4cc(O)ccc4C3CCC21C)(CC)CC (stereo partly drawn) | 2% | – | 200%
11 | CC[Si](C#C[C@]1(O)CCC2=C3C=Cc4cc(O)ccc4C3CCC21C)(CC)CC (stereo partly drawn) | 1% | – | 66%
12 | CC[Si](C#C[C@]1(O)CC[C@H]2[C@@H]3C[C@@H](O)c4cc(O)ccc4[C@H]3CC[C@@]21C)(CC)CC | 16% | – | 40%
13 | CC[Si](C#C[C@]1(O)C(C)C[C@H]2[C@@H]3CCc4cc(O)ccc4[C@H]3CC[C@@]21C)(CC)CC (stereo partly drawn) | 0.2% | >0.8 mg/kg/day | –
14 | C#C[C@]1(O)CC[C@H]2[C@@H]3[C@H](O)Cc4cc(O)ccc4[C@H]3CC[C@@]21C | 0.1% | – | 66%
15 | CC[Si](C#C[C@]1(O)CC[C@H]2[C@@H]3C[C@H](O)c4cc(O)ccc4[C@H]3CC[C@@]21C)(CC)CC | 38% | – | 300%
16 | C#C[C@]1(O)CCC2C3C=Cc4cc(O)ccc4C3CCC21C (stereo partly drawn) | 2% | – | 20%
17 | C#C[C@]1(O)CC[C@H]2[C@@H]3CCc4cc(O)c(OC)cc4[C@H]3CC[C@@]21C | 0.3% | >2 mg/kg/day | –

Row | SMILES | Potency (Rattus norvegicus [1]) | Potency (Rattus norvegicus [2]) | Potency (Rattus norvegicus [3])
18 | C#C[C@]1(O)C(C)C[C@H]2[C@@H]3CCc4cc(O)ccc4[C@H]3CC[C@@]21C (stereo partly drawn) | 0.5% | >2 mg/kg/day | –
19 | CC[Si](C#C[C@]1(O)CC[C@H]2[C@@H]3CCc4cc(O)c(OC)cc4[C@H]3CC[C@@]21C)(CC)CC | 0.06% | >2.8 mg/kg/day | –
20 | C#C[C@]1(O)CC[C@H]2[C@@H]3[C@H](O)[C@H](O)c4cc(O)ccc4[C@H]3CC[C@@]21C | 0.3% | >0.5 mg/kg/day | –
21 | CC[Si](C#C[C@]1(O)CCCC2C3CCc4cc(O)ccc4C3CCC21C)(CC)CC (stereo partly drawn) | 0.1% | >2 mg/kg/day | –
22 | C#C[C@]1(O)CC[C@H]2[C@@H]3CCc4cc(O)c(CN(CCC)CCC)cc4[C@H]3CC[C@@]21C | 1.3% | >2 mg/kg/day | –
23 | CC[Si](C#C[C@]1(O)CC[C@H]2[C@@H]3CCc4cc(O)ccc4[C@H]3CC[C@@]21C)(CC)CC | 37% | – | 600%
24 | CC[Si](C#C[C@]1(O)CC[C@H]2[C@@H]3[C@H](O)Cc4cc(O)ccc4[C@H]3CC[C@@]21C)(CC)CC | 0.3% | – | 20%
25 | C#C[C@]1(O)CC[C@H]2[C@@H]3CCc4cc(O)c(C)cc4[C@H]3CC[C@@]21C | 5.5% | – | 40%
26 | C#C[C@]1(O)CCC2c3ccc4cc(O)ccc4c3CCC21C (stereo partly drawn) | 0.6% | – | 10%
27 | C#C[C@]1(O)CC[C@H]2[C@@H]3CCc4c(ccc(O)c4CC=C)[C@H]3CC[C@@]21C | 0.1% | >2 mg/kg/day | –
28 | CC[Si](C#C[C@]1(O)CC[C@H]2[C@@H]3[C@H](O)[C@H](O)c4cc(O)ccc4[C@H]3CC[C@@]21C)(CC)CC | 0.6% | >0.5 mg/kg/day | –
29 | CC[Si](C#C[C@]1(O)CC[C@H]2[C@@H]3CCc4cc(O)ccc4[C@H]3[C@@H](O)C[C@@]21C)(CC)CC | 14.4% | – | 64%
30 | CC[Si](C#C[C@]1(O)CC[C@H]2[C@@H]3CCc4cc(O)c(C)cc4[C@H]3CC[C@@]21C)(CC)CC | 2.2% | – | 40%
31 | C=CCc1c(O)ccc2c1CC[C@@H]1[C@@H]2CC[C@@]2(C)[C@H]1CC[C@@]2(O)C#C[Si](CC)(CC)CC | 0% | >3 mg/kg/day | –
32 | CC[Si](C#C[C@]1(O)CC(OC)[C@H]2[C@@H]3CCc4cc(OC)ccc4[C@H]3CC[C@@]21C)(CC)CC (stereo partly drawn) | 3% | >0.2 mg/kg/day | –
33 | C#C[C@]1(O)CC[C@H]2[C@@H]3CCc4ccccc4[C@H]3CC[C@@]21C | 31% | – | 33%
34 | CC[Si](C#C[C@]1(O)CC[C@H]2[C@@H]3CCc4ccccc4[C@H]3CC[C@@]21C)(CC)CC | 13% | – | 100%
